Measured values: ChEMBL document CHEMBL4184197 (Bioorg Med Chem, 2018)

What was measured:
[1] = target: Muscarinic acetylcholine receptor M2 (Homo sapiens) (UniProt P08172); test: Binding affinity to muscarinic M2 receptor (unknown origin)
[2] = target: MAO-B (amine oxidase [flavin-containing] B) (Homo sapiens, UniProt P27338); test: Binding affinity to recombinant human MAO-B at 10 uM after 60 mins by luminescence analysis relative to control; conditions: read-out: Activity
[3] = target: Type-1 angiotensin II receptor (Homo sapiens) (UniProt P30556); test: Binding affinity to recombinant human AT1 receptor at 10 uM after 120 mins by scintillation counting analysis relative to control
[4] = target: Estrogen receptor (Homo sapiens) (UniProt P03372); test: Binding affinity to human ER at 10 uM after 1200 mins by scintillation counting analysis relative to control
Homo sapiens [5] = organism: Homo sapiens; test: Binding affinity to P2Y receptor (unknown origin) at 10 uM relative to control
Rattus norvegicus [6] = organism: Rattus norvegicus; test: Binding affinity to rat GABA receptor at 10 uM after 30 mins by scintillation counting analysis relative to control
[7] = target: C-X-C chemokine receptor type 2 (Homo sapiens) (UniProt P25025); test: Binding affinity to recombinant human CXCR2 receptor at 10 uM after 60 mins by scintillation counting analysis relative to control
Sequence of C-X-C chemokine receptor type 2 (Homo sapiens) (P25025 whole entry): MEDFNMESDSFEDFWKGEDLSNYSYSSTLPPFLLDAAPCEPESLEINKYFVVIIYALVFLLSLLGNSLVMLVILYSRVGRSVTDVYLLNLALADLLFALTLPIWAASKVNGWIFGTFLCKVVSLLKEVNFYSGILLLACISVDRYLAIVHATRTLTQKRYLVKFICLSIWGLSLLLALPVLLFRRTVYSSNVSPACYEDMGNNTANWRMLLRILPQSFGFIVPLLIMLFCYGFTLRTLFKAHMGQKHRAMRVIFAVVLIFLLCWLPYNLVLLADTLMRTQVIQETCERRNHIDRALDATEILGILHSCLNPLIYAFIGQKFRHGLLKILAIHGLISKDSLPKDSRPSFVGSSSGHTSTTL

COS-7 = test: Cytotoxicity against African green monkey COS7 cells assessed as cell death after 2 days by MTT assay; assay type: cell-based; conditions: chlorocebus aethiops, cos-7, 48 h
[8] = target: Adenosine receptor A1 (Homo sapiens) (UniProt P30542); test: Binding affinity to recombinant human A1 receptor at 10 uM after 60 mins by scintillation counting analysis relative to control
Sequence of Adenosine receptor A1 (Homo sapiens) (P30542 whole entry): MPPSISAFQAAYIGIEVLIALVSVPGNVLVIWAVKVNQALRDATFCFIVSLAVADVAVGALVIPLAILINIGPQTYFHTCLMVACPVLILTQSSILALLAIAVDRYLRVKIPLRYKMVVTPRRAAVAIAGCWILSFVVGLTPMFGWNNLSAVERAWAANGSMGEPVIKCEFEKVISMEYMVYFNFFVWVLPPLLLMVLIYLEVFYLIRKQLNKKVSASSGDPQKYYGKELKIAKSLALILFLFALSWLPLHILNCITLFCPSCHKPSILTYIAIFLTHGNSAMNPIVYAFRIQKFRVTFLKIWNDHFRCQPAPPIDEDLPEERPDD

Homo sapiens [9] = organism: Homo sapiens; test: Binding affinity to recombinant human dopamine receptor D4.4 at 10 uM after 60 mins by scintillation counting analysis relative to control
Tryptase (Homo sapiens) = Tryptase (Homo sapiens) (UniProt Q9BZJ3+Q15661+Q9NRR2); test: Binding affinity to human tryptase at 10 uM after 8 mins by spectrophotometric analysis relative to control; assay type: protein assay
[10] = target: Procathepsin L (Homo sapiens) (UniProt P07711); test: Binding affinity to human cathepsin L at 10 uM after 30 mins by fluorescence assay relative to control
[11] = target: Sodium-dependent dopamine transporter (Homo sapiens) (UniProt Q01959); test: Binding affinity to dopamine transporter (unknown origin) at 10 uM relative to control
[12] = target: Vasopressin V1a receptor (Homo sapiens) (UniProt P37288); test: Binding affinity to recombinant human V1A receptor at 10 uM after 60 mins by scintillation counting analysis relative to control
[13] = target: Secretory phospholipase A2 receptor (Homo sapiens) (UniProt Q13018); test: Binding affinity to recombinant human sPLA2 receptor at 10 uM after 20 mins by spectrophotometric analysis relative to control
[14] = target: Kappa-type opioid receptor (Homo sapiens) (UniProt P41145); test: Binding affinity to human kappa opioid receptor at 10 uM after 60 mins by scintillation counting analysis relative to control
[15] = target: Muscarinic acetylcholine receptor M5 (Homo sapiens) (UniProt P08912); test: Binding affinity to recombinant human muscarinic M5 receptor at 10 uM after 60 mins by scintillation counting analysis relative to control
Rattus norvegicus [16] = organism: Rattus norvegicus; test: Binding affinity to rat SKCa channel at 10 uM after 60 mins by scintillation counting analysis relative to control
Homo sapiens [17] = organism: Homo sapiens; test: Binding affinity to bombesin receptor (unknown origin) at 10 uM relative to control
[18] = target: Voltage-gated inwardly rectifying potassium channel KCNH2 (Homo sapiens, UniProt Q12809); test: Displacement of [3H]-astemizole from human ERG up to 10 uM
Sequence of Voltage-gated inwardly rectifying potassium channel KCNH2 (Q12809 whole entry): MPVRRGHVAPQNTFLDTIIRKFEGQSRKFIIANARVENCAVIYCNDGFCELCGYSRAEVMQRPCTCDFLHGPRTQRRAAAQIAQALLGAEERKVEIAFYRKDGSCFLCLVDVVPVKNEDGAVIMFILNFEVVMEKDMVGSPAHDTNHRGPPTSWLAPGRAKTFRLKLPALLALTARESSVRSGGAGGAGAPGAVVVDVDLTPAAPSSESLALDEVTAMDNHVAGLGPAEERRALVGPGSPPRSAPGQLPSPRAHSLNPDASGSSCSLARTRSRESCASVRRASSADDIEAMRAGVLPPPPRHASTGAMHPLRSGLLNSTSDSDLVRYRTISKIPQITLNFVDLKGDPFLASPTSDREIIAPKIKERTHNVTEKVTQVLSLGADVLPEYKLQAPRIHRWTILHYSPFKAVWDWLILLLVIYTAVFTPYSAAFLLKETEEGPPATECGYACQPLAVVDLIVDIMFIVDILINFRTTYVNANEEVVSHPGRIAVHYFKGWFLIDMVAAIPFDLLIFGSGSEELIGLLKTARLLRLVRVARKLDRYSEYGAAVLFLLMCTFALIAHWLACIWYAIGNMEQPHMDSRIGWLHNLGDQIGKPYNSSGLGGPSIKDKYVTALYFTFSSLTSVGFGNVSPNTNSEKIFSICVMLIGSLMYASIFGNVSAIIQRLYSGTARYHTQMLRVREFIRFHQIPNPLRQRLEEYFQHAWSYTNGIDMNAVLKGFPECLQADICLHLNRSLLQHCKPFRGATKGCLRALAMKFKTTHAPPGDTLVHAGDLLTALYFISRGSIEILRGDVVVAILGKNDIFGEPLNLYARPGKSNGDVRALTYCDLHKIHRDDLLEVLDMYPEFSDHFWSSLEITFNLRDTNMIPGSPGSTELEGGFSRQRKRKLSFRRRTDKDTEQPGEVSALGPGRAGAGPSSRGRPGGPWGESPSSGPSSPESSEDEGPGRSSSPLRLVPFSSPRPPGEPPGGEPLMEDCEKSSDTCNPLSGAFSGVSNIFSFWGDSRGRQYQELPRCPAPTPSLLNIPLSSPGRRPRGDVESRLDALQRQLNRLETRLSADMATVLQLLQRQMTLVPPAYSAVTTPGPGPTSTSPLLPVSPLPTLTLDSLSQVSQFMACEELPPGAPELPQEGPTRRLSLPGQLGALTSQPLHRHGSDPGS
How it was run: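 hERG channel binding assay run by a contract lab; compound tested up to 10 μM.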

Salmonella typhimurium [19] = test: Mutagenicity in Salmonella typhimurium TA1535 in absence of rat liver S9 fraction by Ames test; assay type: toxicity, organism-based; conditions: salmonella enterica subsp. enterica serovar typhimurium
[20] = target: Gastrin/cholecystokinin type B receptor (Homo sapiens) (UniProt P32239); test: Binding affinity to recombinant human CCK2 at 10 uM after 60 mins by scintillation counting analysis relative to control
[21] = target: Endothelin-converting enzyme 1 (Homo sapiens) (UniProt P42892); test: Binding affinity to ECE-1 (unknown origin) at 10 uM relative to control
Homo sapiens [22] = organism: Homo sapiens; test: Binding affinity to delta-2-opioid receptor (unknown origin) at 10 uM relative to control
Salmonella typhimurium [23] = test: Mutagenicity in Salmonella typhimurium TA98 in absence of rat liver S9 fraction by Ames test; assay type: toxicity, organism-based; conditions: salmonella enterica subsp. enterica serovar typhimurium
[24] = target: Kinesin-like protein KIF11 (Homo sapiens) (UniProt P52732); test: Binding affinity to recombinant human EG5 at 10 uM after 10 mins by spectrophotometric analysis relative to control
Sequence of Kinesin-like protein KIF11 (Homo sapiens) (P52732 whole entry): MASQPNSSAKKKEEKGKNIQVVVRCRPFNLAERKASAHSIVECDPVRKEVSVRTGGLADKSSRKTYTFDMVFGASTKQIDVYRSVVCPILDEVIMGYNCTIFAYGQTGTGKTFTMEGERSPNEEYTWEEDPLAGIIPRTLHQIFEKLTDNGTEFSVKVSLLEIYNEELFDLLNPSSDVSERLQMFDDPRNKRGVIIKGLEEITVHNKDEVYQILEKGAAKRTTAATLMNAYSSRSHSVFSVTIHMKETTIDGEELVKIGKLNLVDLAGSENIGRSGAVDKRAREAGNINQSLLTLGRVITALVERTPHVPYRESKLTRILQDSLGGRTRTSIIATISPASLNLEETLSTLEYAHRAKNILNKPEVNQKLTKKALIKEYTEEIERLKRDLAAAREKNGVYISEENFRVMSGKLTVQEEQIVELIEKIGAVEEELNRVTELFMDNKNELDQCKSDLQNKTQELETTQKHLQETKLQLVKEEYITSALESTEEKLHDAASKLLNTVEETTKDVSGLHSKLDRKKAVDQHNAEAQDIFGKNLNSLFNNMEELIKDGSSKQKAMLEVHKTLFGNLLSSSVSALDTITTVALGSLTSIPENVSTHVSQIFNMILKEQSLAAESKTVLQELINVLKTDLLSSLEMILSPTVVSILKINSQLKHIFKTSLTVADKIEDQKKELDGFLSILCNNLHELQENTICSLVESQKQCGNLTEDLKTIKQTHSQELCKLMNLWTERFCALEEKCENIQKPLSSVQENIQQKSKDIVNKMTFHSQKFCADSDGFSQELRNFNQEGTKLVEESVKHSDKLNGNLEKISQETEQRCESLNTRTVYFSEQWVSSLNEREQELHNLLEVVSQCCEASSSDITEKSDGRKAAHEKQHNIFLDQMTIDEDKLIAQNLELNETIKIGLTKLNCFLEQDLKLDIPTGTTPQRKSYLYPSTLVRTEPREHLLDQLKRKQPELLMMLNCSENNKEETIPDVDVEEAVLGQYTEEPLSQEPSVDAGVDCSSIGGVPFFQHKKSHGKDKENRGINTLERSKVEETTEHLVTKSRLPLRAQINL

[25] = target: Acetylcholinesterase (Homo sapiens) (UniProt P22303); test: Binding affinity to recombinant human acetylcholinesterase at 10 uM after 30 mins by spectrophotometric analysis relative to control
[26] = target: Adrenergic receptor alpha-2 (Homo sapiens) (UniProt P08913+P18825+P18089); test: Binding affinity to alpha2 receptor (unknown origin) at 10 uM relative to control; assay type: protein assay
[27] = target: Endothelin receptor type B (Homo sapiens) (UniProt P24530); test: Binding affinity to recombinant human ETB receptor at 10 uM after 120 mins by scintillation counting analysis relative to control
[28] = target: Angiotensin-converting enzyme (Homo sapiens) (UniProt P12821); test: Binding affinity to ACE (unknown origin) at 10 uM relative to control
Sequence of Angiotensin-converting enzyme (Homo sapiens) (P12821 whole entry): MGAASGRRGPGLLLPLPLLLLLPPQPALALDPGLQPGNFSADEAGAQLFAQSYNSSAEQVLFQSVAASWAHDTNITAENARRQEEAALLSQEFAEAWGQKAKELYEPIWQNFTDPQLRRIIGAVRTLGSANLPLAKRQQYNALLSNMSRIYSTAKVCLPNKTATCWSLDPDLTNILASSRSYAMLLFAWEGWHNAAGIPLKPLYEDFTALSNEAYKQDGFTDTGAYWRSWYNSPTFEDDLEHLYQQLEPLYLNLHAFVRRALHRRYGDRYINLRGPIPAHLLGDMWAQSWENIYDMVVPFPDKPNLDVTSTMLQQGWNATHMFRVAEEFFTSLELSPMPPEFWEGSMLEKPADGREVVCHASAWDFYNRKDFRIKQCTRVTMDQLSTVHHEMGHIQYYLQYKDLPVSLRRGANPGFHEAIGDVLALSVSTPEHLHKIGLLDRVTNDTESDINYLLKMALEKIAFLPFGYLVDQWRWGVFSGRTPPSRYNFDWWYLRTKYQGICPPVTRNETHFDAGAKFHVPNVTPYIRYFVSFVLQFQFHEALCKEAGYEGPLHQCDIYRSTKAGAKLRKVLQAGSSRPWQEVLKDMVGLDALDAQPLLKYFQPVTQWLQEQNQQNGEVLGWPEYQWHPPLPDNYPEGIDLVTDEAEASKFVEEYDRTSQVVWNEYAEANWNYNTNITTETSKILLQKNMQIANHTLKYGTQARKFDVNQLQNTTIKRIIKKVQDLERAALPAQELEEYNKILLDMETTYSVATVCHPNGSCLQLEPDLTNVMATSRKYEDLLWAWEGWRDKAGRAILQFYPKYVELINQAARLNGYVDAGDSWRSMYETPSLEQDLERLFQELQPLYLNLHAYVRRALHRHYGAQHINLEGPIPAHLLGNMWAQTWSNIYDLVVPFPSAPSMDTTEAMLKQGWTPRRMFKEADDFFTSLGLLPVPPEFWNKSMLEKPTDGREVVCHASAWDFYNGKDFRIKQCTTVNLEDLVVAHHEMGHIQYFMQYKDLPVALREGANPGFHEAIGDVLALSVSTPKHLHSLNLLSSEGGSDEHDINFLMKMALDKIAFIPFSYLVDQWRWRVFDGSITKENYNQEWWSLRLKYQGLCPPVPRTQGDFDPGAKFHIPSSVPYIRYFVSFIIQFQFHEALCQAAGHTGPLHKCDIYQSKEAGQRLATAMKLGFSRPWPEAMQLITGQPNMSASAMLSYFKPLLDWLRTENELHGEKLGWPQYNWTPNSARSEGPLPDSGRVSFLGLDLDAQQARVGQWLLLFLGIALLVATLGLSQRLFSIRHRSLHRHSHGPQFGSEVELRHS

[29] = target: Prostacyclin receptor (Homo sapiens) (UniProt P43119); test: Binding affinity to recombinant human IP receptor at 10 uM after 60 mins by scintillation counting analysis relative to control
Salmonella typhimurium [30] = test: Mutagenicity in Salmonella typhimurium TA100 in absence of rat liver S9 fraction by Ames test; assay type: toxicity, organism-based; conditions: salmonella enterica subsp. enterica serovar typhimurium
[31] = target: Stromelysin-1 (Homo sapiens) (UniProt P08254); test: Binding affinity to human MMP3 at 10 uM after 30 mins by fluorescence assay relative to control
[32] = target: 5-hydroxytryptamine receptor 5A (Homo sapiens) (UniProt P47898); test: Binding affinity to recombinant human 5-HT5A receptor at 10 uM after 120 mins by scintillation counting analysis relative to control
[33] = target: Pituitary adenylate cyclase-activating polypeptide type I receptor (Homo sapiens) (UniProt P41586); test: Binding affinity to recombinant human PACAP receptor at 10 uM after 120 mins by scintillation counting analysis relative to control
[34] = target: Angiotensin-converting enzyme 2 (Homo sapiens) (UniProt Q9BYF1); test: Binding affinity to recombinant human ACE-2 at 10 uM after 20 mins by fluorescence assay relative to control
Sequence of Angiotensin-converting enzyme 2 (Homo sapiens) (Q9BYF1 18-805 limits assumed): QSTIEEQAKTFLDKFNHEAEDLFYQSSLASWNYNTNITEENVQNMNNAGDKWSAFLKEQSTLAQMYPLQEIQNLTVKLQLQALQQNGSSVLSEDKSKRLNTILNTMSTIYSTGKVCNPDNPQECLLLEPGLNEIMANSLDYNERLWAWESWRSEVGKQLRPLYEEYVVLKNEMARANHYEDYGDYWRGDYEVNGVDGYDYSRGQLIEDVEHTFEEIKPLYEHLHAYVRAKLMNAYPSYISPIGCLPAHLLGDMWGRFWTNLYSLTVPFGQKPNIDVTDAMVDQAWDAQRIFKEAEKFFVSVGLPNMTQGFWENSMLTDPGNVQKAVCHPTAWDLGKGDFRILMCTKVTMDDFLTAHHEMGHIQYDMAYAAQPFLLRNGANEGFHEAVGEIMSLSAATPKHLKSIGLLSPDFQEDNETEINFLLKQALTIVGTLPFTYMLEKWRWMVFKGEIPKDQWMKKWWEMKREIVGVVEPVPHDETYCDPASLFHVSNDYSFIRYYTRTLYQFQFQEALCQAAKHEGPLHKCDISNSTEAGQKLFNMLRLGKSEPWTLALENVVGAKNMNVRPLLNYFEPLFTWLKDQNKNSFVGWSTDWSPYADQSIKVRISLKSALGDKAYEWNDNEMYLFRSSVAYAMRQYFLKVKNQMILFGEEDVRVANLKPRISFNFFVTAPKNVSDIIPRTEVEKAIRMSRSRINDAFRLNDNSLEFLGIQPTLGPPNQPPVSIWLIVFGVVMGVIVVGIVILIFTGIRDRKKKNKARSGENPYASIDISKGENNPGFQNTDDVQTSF

[35] = target: 3',5'-cyclic-AMP phosphodiesterase 4D (Homo sapiens) (UniProt Q08499); test: Binding affinity to recombinant human PDE4D2 at 10 uM after 20 mins by scintillation counting analysis relative to control
[36] = target: Neuromedin-K receptor (Homo sapiens) (UniProt P29371); test: Binding affinity to recombinant human NK3 receptor at 10 uM after 120 mins by scintillation counting analysis relative to control

CCOc1c(Cl)cc(C(=O)Nc2ccc(C(=O)O)c(C)c2)cc1OC(C)C
Activity [1]: < 25% | activity at 1 h, 10 µM [2]: ≤ 25% | Activity [3]: < 25% | Activity [4]: < 25% | Activity (Homo sapiens [5]): < 25% | Activity (Rattus norvegicus [6]): < 25% | Activity [7]: < 25% | Activity (COS-7): Non-Toxic | Activity [8]: < 25% | Activity (Homo sapiens [9]): < 25% | Activity (Tryptase (Homo sapiens)): < 25% | Activity [10]: < 25% | Activity [11]: < 25% | Activity [12]: < 25% | Activity [13]: < 25% | Activity [14]: < 25% | Activity [15]: < 25% | Activity (Rattus norvegicus [16]): < 25% | Activity (Homo sapiens [17]): < 25% | Activity [18]: Not Active | Activity (Salmonella typhimurium [19]): Non-Toxic | Activity [20]: < 25% | Activity [21]: < 25% | Activity (Homo sapiens [22]): < 25% | Activity (Salmonella typhimurium [23]): Non-Toxic | Activity [24]: < 25% | Activity [25]: < 25% | Activity [26]: < 25% | Activity [27]: < 25% | Activity [28]: < 25% | Activity [29]: < 25% | Activity (Salmonella typhimurium [30]): Non-Toxic | Activity [31]: < 25% | Activity [32]: < 25% | Activity [33]: < 25% | Activity [34]: < 25% | Activity [35]: < 25% | Activity [36]: < 25%
